The text below walks through data of ChEMBL document CHEMBL1131198, “From micromolar to nanomolar affinity: a systematic approach to identify the binding site of CGRP at the human calcitonin gene-related peptide 1 receptor” (J Med Chem, 1998).

Numbered stars: 1 amine (or outer) side, 2 acyl side, 3 side chain; on linkers, the order of the positions; unused ones are H or OH. Square brackets hold non-standard residues; d marks the D form. Peptide text beside a SMILES is read from it. X1 = O=C(C1(c2ccccc2)CC1CN[*:1])[*:2]; X2 = O=C(C1CC1CN[*:1])[*:2]; Aib = CC(C)(N)C(=O)O

One may read the IC50 as the concentration at which inhibition is half-maximal.

Chain of Calcitonin gene-related peptide type 1 receptor (Q16602 whole entry, one chain of several): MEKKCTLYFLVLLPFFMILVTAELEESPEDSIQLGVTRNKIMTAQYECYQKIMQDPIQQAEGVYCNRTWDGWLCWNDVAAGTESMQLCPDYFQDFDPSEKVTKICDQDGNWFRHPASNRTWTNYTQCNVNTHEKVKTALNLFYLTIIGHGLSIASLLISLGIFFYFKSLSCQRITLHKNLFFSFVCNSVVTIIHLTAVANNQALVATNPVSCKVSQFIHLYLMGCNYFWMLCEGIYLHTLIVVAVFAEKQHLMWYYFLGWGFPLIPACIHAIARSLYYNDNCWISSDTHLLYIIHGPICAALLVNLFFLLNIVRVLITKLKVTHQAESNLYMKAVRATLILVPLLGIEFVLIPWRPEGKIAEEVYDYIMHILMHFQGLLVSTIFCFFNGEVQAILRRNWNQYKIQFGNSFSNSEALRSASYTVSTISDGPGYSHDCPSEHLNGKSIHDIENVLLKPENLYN

The test addresses Calcitonin gene-related peptide type 1 receptor (Homo sapiens, UniProt O60894+Q16602). The test is described as follows: CGRP1 receptor affinity on human neuroblastoma cells SK-N-MC, which selectively express the human CGRP1 receptor. In a few lines:
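SK-N-MC membranes (cells grown in DMEM, detached with PBS/0.02% EDTA, homogenized, pellet in Tris buffer pH 7.40 with 1% BSA, 0.1% bacitracin, stored -80 °C) diluted 1:10 in assay buffer (50 mM Tris, 150 mM NaCl, 5 mM MgCl2, 1 mM EDTA, pH 7.40).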
Take `CC(C)[C@H](NC(=O)[C@H](CC(=O)O)NC(=O)[C@@H](NC(=O)[C@@H]1CCCN1C(=O)[C@@H](NC(=O)[C@@H](N)Cc1ccccc1)C(C)C)[C@@H](C)O)C(=O)NCC(=O)N1CCCC[C@H]1C(=O)N[C@@H](Cc1ccccc1)C(=O)N[C@@H](C)C(=O)N[C@@H](Cc1ccccc1)C(=O)O`: the IC50 came to 0.91 µM.
The same measure for `CC(C)[C@H](NC(=O)[C@@H](CC(N)=O)NC(=O)[C@@H](NC(=O)[C@@H]1CCCN1C(=O)[C@@H](NC(=O)[C@@H](N)Cc1ccc(O)cc1)C(C)C)[C@@H](C)O)C(=O)NCC(=O)N[C@@H](CO)C(=O)N[C@@H](CCC(=O)O)C(=O)N[C@@H](C)C(=O)N[C@@H](Cc1ccccc1)C(=O)O`: above 100 µM.
The same measure for `CC(C)[C@H](NC(=O)[C@H](CC(=O)O)NC(=O)[C@@H](NC(=O)[C@@H]1CCCN1C(=O)[C@@H](NC(=O)[C@@H](N)Cc1ccccc1)C(C)C)[C@@H](C)O)C(=O)NCC(=O)N1CCC[C@H]1C(=O)N[C@@H](Cc1ccccc1)C(=O)N[C@@H](C)C(=O)N[C@@H](Cc1ccccc1)C(=O)O`: 0.029 µM.
For `CC(C)[C@H](NC(=O)[C@H](CC(=O)O)NC(=O)[C@@H](NC(=O)[C@@H]1CCCN1C(=O)[C@@H](NC(=O)[C@@H](N)Cc1ccccc1)C(C)C)[C@@H](C)O)C(=O)NCC(=O)N1C[C@H](O)C[C@H]1C(=O)N[C@@H](Cc1ccccc1)C(=O)N[C@@H](C)C(=O)N[C@@H](Cc1ccccc1)C(=O)O`, the IC50 was 0.62 µM.
The same measure for `CC(C)[C@H](NC(=O)[C@H](CC(N)=O)NC(=O)[C@@H](NC(=O)[C@@H]1CCCN1C(=O)[C@@H](NC(=O)[C@@H](N)Cc1ccc(O)cc1)C(C)C)[C@@H](C)O)C(=O)NCC(=O)N[C@@H](CO)C(=O)N[C@@H](CCC(=O)O)C(=O)N[C@H](C)C(=O)N[C@@H](Cc1ccccc1)C(=O)O`: above 100 µM; for `CC(C)[C@H](NC(=O)[C@H](CC(N)=O)NC(=O)[C@@H](NC(=O)[C@@H]1CCCN1C(=O)[C@@H](NC(=O)[C@@H](N)Cc1ccc(O)cc1)C(C)C)[C@@H](C)O)C(=O)NCC(=O)N[C@H](CO)C(=O)N[C@@H](CCC(=O)O)C(=O)N[C@@H](C)C(=O)N[C@@H](Cc1ccccc1)C(=O)O`: above 100 µM.
The same measure for `CC(C)[C@H](NC(=O)[C@H](CC(N)=O)NC(=O)[C@@H](NC(=O)[C@@H]1CCCN1C(=O)[C@@H](NC(=O)[C@H](N)Cc1ccc(O)cc1)C(C)C)[C@@H](C)O)C(=O)NCC(=O)N[C@@H](CO)C(=O)N[C@@H](CCC(=O)O)C(=O)N[C@@H](C)C(=O)N[C@@H](Cc1ccccc1)C(=O)O`: 80 µM; for `CC(C)[C@H](NC(=O)[C@H](CC(N)=O)NC(=O)[C@@H](NC(=O)[C@@H]1CCCN1C(=O)[C@@H](NC(=O)[C@@H](N)Cc1ccc(O)cc1)C(C)C)[C@@H](C)O)C(=O)NCC(=O)N[C@@H](CO)C(=O)N[C@@H](CCC(=O)O)C(=O)N[C@@H](C)C(=O)N[C@@H](Cc1ccccc1)C(=O)O`: 3 µM; for `CC(C)[C@H](NC(=O)[C@H](CC(=O)O)NC(=O)[C@@H](NC(=O)[C@@H]1CCCN1C(=O)[C@@H](NC(=O)[C@@H](N)Cc1ccccc1)C(C)C)[C@@H](C)O)C(=O)NCC(=O)NC(C)(C)C(=O)N[C@@H](Cc1ccccc1)C(=O)N[C@@H](C)C(=O)N[C@@H](Cc1ccccc1)C(=O)O` (H-FVPTDVG[Aib]FAF-OH): 0.17 µM.
The same measure for `CC(C)[C@H](NC(=O)[C@H](CC(=O)O)NC(=O)[C@@H](NC(=O)[C@@H]1CCCN1C(=O)[C@@H](NC(=O)[C@@H](N)Cc1ccccc1)C(C)C)[C@@H](C)O)C(=O)NCC(=O)NCC1CC1(C(=O)N[C@@H](Cc1ccccc1)C(=O)N[C@@H](C)C(=O)N[C@@H](Cc1ccccc1)C(=O)O)c1ccccc1` (stereo partly specified) (H-FVPTDVG[X1]FAF-OH): above 3 µM; for `CC(C)[C@H](NC(=O)[C@H](CC(=O)O)NC(=O)[C@@H](NC(=O)[C@@H]1CCCN1C(=O)[C@@H](NC(=O)[C@@H](N)Cc1ccccc1)C(C)C)[C@@H](C)O)C(=O)NCC(=O)NCC1CC1C(=O)N[C@@H](Cc1ccccc1)C(=O)N[C@@H](C)C(=O)N[C@@H](Cc1ccccc1)C(=O)O` (stereo partly specified) (H-FVPTDVG[X2]FAF-OH): above 3 µM.
